# Data taken from ChEMBL document CHEMBL1221379, “Identification and hit-to-lead optimization of a novel class of CB1 antagonists” (Bioorg Med Chem Lett, 2010).
# What was measured:
# [1] = target: Cannabinoid receptor 1 (Homo sapiens, UniProt P21554); assay: Antagonist activity at human cannabinoid CB1 receptor expressed in CHO cells by luciferase reporter gene assay
# [2] = Metabolic stability in human liver microsome assessed as compound remaining after 0.5 hrs; format: ADME; details: liver microsomes, read-out: Stability
# Outline: (§1)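 Human or mouse liver microsomes (300 nM cytochrome P450) in phosphate buffer pH 7.4 with 1 µM test compound and 1 mM NADPH. Incubated 30 min at 37 °C, stopped with acetonitrile, centrifuged, and analysed by LC/MS. Result given as % compound remaining at 0.5 h.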
# [3] = Metabolic stability in mouse liver microsome assessed as compound remaining after 0.5 hrs; format: ADME; details: liver microsomes, read-out: Stability
# Outline: as §1
# [4] = Aqueous solubility of the compound; format: physicochemical; details: buffer
# Outline: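 Shake-flask method. 10 mM DMSO stock added to 0.05 M phosphate buffered saline pH 7.4, 2% DMSO final. Vortexed at 1500 rpm for 24 h at 21 °C, then vacuum-filtered. Filtrate assayed by HPLC with UV at 230 nm against a calibration from a 50 µM DMSO solution. Duplicate determinations, averaged.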
# [5] = test system: Mus musculus; assay: Inhibition of WIN-55212-2-induced hypothermia in mouse assessed as change in rectal temperature at 0.1 umol/kg sc administered 15 mins before WIN-55212-2 challenge measured after 60 mins; design: scale not given: the % may be the effect or the level left
# [6] = test system: Mus musculus; assay: Inhibition of WIN-55212-2-induced hypothermia in mouse assessed as change in rectal temperature at 0.01 umol/kg sc administered 15 mins before WIN-55212-2 challenge measured after 60 mins; design: scale not given: the % may be the effect or the level left
# [7] = test system: Mus musculus; assay: Inhibition of WIN-55212-2-induced hypothermia in sc dosed mouse assessed as change in rectal temperature administered 15 mins before WIN-55212-2 challenge measured after 60 mins; details: 1 h
# [8] = test system: Mus musculus; assay: Inhibition of WIN-55212-2-induced hypothermia in mouse assessed as change in rectal temperature at 10 umol/kg sc administered 15 mins before WIN-55212-2 challenge measured after 60 mins; design: scale not given: the % may be the effect or the level left
# [9] = test system: Mus musculus; assay: Inhibition of WIN-55212-2-induced hypothermia in mouse assessed as change in rectal temperature at 1 umol/kg sc administered 15 mins before WIN-55212-2 challenge measured after 60 mins; design: scale not given: the % may be the effect or the level left
# [10] = test system: Mus musculus; assay: Inhibition of WIN-55212-2-induced hypothermia in mouse assessed as change in rectal temperature at 30 umol/kg sc administered 15 mins before WIN-55212-2 challenge measured after 60 mins; design: scale not given: the % may be the effect or the level left
# [11] = test system: Mus musculus; assay: Inhibition of WIN-55212-2-induced hypothermia in mouse assessed as change in rectal temperature at 0.3 umol/kg sc administered 15 mins before WIN-55212-2 challenge measured after 60 mins; design: scale not given: the % may be the effect or the level left
# [12] = test system: Mus musculus; assay: Inhibition of WIN-55212-2-induced hypothermia in mouse assessed as change in rectal temperature at 3 umol/kg sc administered 15 mins before WIN-55212-2 challenge measured after 60 mins; design: scale not given: the % may be the effect or the level left
# [13] = Volume of distribution at steady state in Wistar rat at 5 mg/kg, po and 1 mg/kg, iv; format: ADME, organism-based; details: in vivo, read-out: Vdss
# Outline: (§2)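 Male Wistar rats dosed 5 mpk po in 0.5% gelatin in 5% mannitol (aq), or 1 mpk iv in 20% N,N-dimethylacetamide in saline. AUC po taken over 0–7.5 h; clearance and half-life from iv dosing; oral bioavailability and Vss from po/iv pharmacokinetic parameters.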
# [14] = test system: Mus musculus; assay: Inhibition of WIN-55212-2-induced hypothermia in mouse assessed as change in rectal temperature at 100 umol/kg sc administered 15 mins before WIN-55212-2 challenge measured after 60 mins; design: scale not given: the % may be the effect or the level left
# [15] = Clearance in Wistar rat at 1 mg/kg, iv; format: ADME, organism-based; design: dose 1 mg/kg, route intravenous; details: in vivo
# Outline: as §2
# [16] = AUC (0 to 7.5 hrs) in Wistar rat at 5 mg/kg, po; format: ADME, organism-based; design: time < 7.5 hr, dose 5 mg/kg, route oral; details: plasma
# Outline: as §2
# [17] = Half life in Wistar rat at 1 mg/kg, iv; format: ADME, organism-based; design: dose 1 mg/kg, route intravenous; details: in vivo
# Outline: as §2
# [18] = Oral bioavailability in Wistar rat at 5 mg/kg; format: ADME, organism-based; details: in vivo
# Outline: as §2
# Cannabinoid receptor 1, sequence (P21554 whole entry): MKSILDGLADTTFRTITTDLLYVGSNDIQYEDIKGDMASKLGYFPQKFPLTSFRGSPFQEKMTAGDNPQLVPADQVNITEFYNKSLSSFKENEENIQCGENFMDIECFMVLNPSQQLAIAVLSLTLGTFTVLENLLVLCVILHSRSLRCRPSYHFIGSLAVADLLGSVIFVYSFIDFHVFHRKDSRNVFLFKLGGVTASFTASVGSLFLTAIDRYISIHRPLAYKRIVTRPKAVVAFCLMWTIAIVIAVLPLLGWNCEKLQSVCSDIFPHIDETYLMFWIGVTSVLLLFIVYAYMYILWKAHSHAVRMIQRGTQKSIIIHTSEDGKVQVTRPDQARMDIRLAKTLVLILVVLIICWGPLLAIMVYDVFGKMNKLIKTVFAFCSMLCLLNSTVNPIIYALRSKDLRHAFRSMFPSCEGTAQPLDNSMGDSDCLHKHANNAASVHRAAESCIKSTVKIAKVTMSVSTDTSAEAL
SMILES,IC50 [1],remaining at 0.5 h [2],remaining at 0.5 h [3],solubility [4],further results
COc1ccccc1-c1cccc(Cn2cnc3ccc(C(=O)NCc4cccc(F)c4)cc32)c1,104 nM,2%,0%,,
CC(C)(C)C(=O)Nc1ccc2ncn(Cc3cccc(-c4cccc5c4OCO5)c3)c2c1,64 nM,35%,2%,,
COc1cc(F)ccc1-c1cccc(Cn2cnc3ccc(NC(=O)C(C)(C)C)cc32)c1,269 nM,,,,
Cn1cc(Cc2cccc(-c3cccc4c3OCO4)c2)c2cc(NC(=O)C(C)(C)C)ccc21,37 nM,52%,29%,< 1 µg/mL,
COc1cc(F)ccc1-c1cccc(Cn2ccc3ccc(NC(=O)C(C)(C)C)cc32)c1,58 nM,51%,58%,< 1 µg/mL,
COc1cc(F)ccc1-c1cccc(Cc2cn(C)c3ccc(NC(=O)C(C)(C)C)cc23)c1,45 nM,70%,72%,< 1 µg/mL,
CC(C)(C)C(=O)Nc1ccc2ccn(Cc3cccc(-c4cccc5c4OCO5)c3)c2c1,51 nM,72%,65%,< 1 µg/mL,
Cc1c(C(=O)NN2CCCCC2)nn(-c2ccc(Cl)cc2Cl)c1-c1ccc(Cl)cc1 [RIMONABANT],,,,,Activity [5]: 13.8%; Activity [6]: -0.2%; ED50 [7]: 0.8 µmol/kg; Activity [8]: 113.4%; Activity [9]: 60.2%; Activity [10]: 100.4%; Activity [11]: 14.7%; Activity [12]: 116.7%
COc1cc(F)ccc1-c1cccc(Cn2cnc3ccc(NC(=O)C(C)(C)C)cc32)n1,73 nM,14%,1%,,
COc1cc(F)ccc1-c1cccc(Cn2ccc3ccc(NC(=O)C(C)(C)CO)cc32)n1,45 nM,45%,54%,11.7 µg/mL,

# Further lines, with some results ahead:
IC50 [1],remaining at 0.5 h [2],remaining at 0.5 h [3],solubility [4],SMILES,further results
7 nM,62%,52%,3.2 µg/mL,CC(C)(CO)C(=O)Nc1ccc2ccn(Cc3cccc(-c4cccc5c4OCO5)n3)c2c1,
3 nM,51%,53%,< 1 µg/mL,CC(C)(O)CC(=O)Nc1ccc2ccn(Cc3cccc(-c4cccc5c4OCO5)n3)c2c1,
27 nM,47%,5%,2 µg/mL,COc1cc(F)ccc1-c1cccc(Cc2cn(C)c3ccc(NC(=O)C(C)(C)CO)cc23)n1,
23 nM,35%,44%,17.9 µg/mL,COc1cc(F)ccc1-c1cccc(Cn2ccc3ccc(NC(=O)CC(C)(C)O)cc32)n1,
21 nM,28%,17%,,CC(C)(C)C(=O)Nc1ccc2ncn(Cc3cccc(-c4cccc5c4OCO5)n3)c2c1,
19 nM,41%,14%,10.6 µg/mL,COc1cc(F)ccc1-c1cccc(Cc2cn(C)c3ccc(NC(=O)CC(C)(C)O)cc23)n1,
7 nM,56%,16%,< 1 µg/mL,Cn1cc(Cc2cccc(-c3cccc4c3OCO4)n2)c2cc(NC(=O)C(C)(C)CO)ccc21,
5 nM,56%,36%,14.9 µg/mL,Cn1cc(Cc2cccc(-c3cccc4c3OCO4)n2)c2cc(NC(=O)CC(C)(C)O)ccc21,Vd [13]: 1.2 L/kg; Activity [14]: 92.5%; clearance [15]: 19 mL/min/kg; AUC(0-t) at 7.5 h [16]: 1290 ng·h/mL; ED50 [7]: 30 µmol/kg; half-life [17]: 1 h; Activity [10]: 46.8%; bioavailability [18]: 37%
